Published values of several laboratories.
Target: Rhodopsin kinase GRK7 (GRK7, Homo sapiens, UniProt Q8WTQ7)
Residues used in one study (Q8WTQ7 1-553): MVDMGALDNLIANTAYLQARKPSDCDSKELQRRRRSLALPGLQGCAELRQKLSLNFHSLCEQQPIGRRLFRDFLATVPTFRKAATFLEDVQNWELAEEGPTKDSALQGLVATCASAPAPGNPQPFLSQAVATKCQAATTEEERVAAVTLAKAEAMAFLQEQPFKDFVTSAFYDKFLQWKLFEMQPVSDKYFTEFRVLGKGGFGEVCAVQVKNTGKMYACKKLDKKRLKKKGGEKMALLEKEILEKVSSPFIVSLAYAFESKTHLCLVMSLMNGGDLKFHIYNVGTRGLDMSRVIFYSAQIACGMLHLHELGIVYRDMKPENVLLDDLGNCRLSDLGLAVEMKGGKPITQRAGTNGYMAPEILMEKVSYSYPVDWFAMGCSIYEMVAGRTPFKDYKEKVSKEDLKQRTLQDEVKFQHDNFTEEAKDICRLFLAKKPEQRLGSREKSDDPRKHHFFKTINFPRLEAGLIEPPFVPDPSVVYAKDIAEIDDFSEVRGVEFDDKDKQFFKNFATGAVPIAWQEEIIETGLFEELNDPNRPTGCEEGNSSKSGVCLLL

CCCOc1ccc([C@@H]2[C@@H](C(=O)O)[C@H](c3ccc4c(c3)OCO4)CN2CC(=O)Nc2c(CC)cccc2CC)cc1  remaining binding (cell-free assay, competition with immobilised ligand; 1 µM): 99%
O=C(c1ccc(Nc2ncc(Cl)c(-c3ccc(Cl)s3)n2)cc1)N1CCC(N2CCCC2)CC1  remaining binding (binding, competition with immobilised ligand; 1 µM): 84%
NS(=O)(=O)c1cc(NC(=O)Cc2ccccc2)ccc1Oc1cccc(Cl)c1  remaining binding (cell-free assay, competition with immobilised ligand; 1 µM): 77%
C[C@H]1CCN(c2nccc(-c3cnn4ncccc34)n2)C1  remaining binding (binding; 1 µM): 78%
CNC(=O)[C@@H]1CC[C@@H](n2c(-c3ccc4cnccc4c3)nc3ccc(C(=O)NCc4cccc(C(N)=O)c4)cc32)C1  remaining binding (binding, competition with immobilised ligand; 1 µM): 100%
C[C@@H](c1ccc(-n2cnc3c(N)ncnc32)cc1)N1CCc2nn(C)c(Cc3ccccc3)c2C1=O  remaining binding (binding, competition with immobilised ligand; 0.1 µM): 72%
CN(c1nccc(-c2cnn3ncccc23)n1)C1CC1  remaining binding (binding; 1 µM): 100%
O=C(NCc1ncc(C(F)(F)F)cc1Cl)c1ccc2c(c1)C1(CCS(=O)(=O)CC1)[C@H](C1CC1)N2S(=O)(=O)c1ccc(F)cc1  remaining binding (cell-free assay, competition with immobilised ligand; 1 µM): 80%
N[C@H]1CCN(c2nccc(-c3cnn4ncccc34)n2)C1  remaining binding (binding; 1 µM): 100%
COc1cnc(Nc2cccc(S(N)(=O)=O)c2)nc1N1CCN(c2ccccc2)CC1  remaining binding (binding, competition with immobilised ligand; 1 µM): 58%
COc1cc(-c2cn(C3CCc4c(F)cccc4N(CC(F)(F)F)C3=O)nn2)ccc1-n1cnc(C)c1 (stereo not shown)  remaining binding (cell-free assay, competition with immobilised ligand; 1 µM): 100%
c1cnn2ncc(-c3ccnc(N4CCC45COC5)n3)c2c1  remaining binding (binding; 1 µM): 66%
O=C(NCCCN1CCOCC1)c1ccc(Nc2ncc(Cl)c(-c3ccc(Cl)s3)n2)cc1  remaining binding (binding, competition with immobilised ligand; 1 µM): 90%
O=C(NCCCC1CCCCC1)c1ccc(CNC(=O)c2cnn(-c3ccccc3)c2C(F)(F)F)cc1  remaining binding (cell-free assay, competition with immobilised ligand; 0.1 µM): 100%
Nc1ncc2c(n1)-c1c([nH]c3ccc(C#CC4CC4)cc13)CCCC2  remaining binding (binding, competition with immobilised ligand; 1 µM): 93%
c1cncc(-c2cccc(Nc3nccc(NC4CCCCC4)n3)c2)c1  remaining binding (binding, competition with immobilised ligand; 10 µM): 16%
FC(F)(F)c1ccc2c(c1)nc(-c1cccnc1)n2C1CC1  remaining binding (cell-free assay, competition with immobilised ligand; 1 µM): 81%
Cc1cnc(Nc2ccc(C(=O)N3CCC(N4CCCC4)CC3)cc2)nc1-c1cc2ccccc2s1  remaining binding (binding, competition with immobilised ligand; 1 µM): 29%
COc1ccnn2ncc(-c3ccnc(N(C)C)n3)c12  remaining binding (binding; 1 µM): 94%
CN(C)CC#Cc1ccc(OCCCc2sc(N3CCc4cccc(C(=O)Nc5nc6ccccc6s5)c4C3)nc2C(=O)O)c(F)c1  remaining binding (cell-free assay, competition with immobilised ligand; 1 µM): 97%
O=C(NCC1CCOCC1)c1n[nH]cc1NC(=O)c1c(F)cccc1F  remaining binding (binding, competition with immobilised ligand; 1 µM): 89%
CC1CCCN1c1nccc(-c2cnn3ncccc23)n1 (stereo not shown)  remaining binding (binding; 1 µM): 100%
